According to ChEMBL document CHEMBL1126073, “Synthesis of carbon-11 labeled iodinated cocaine derivatives and their distribution in baboon brain measured using positron emission tomography” (J Med Chem, 1992):

Experiments:
[1] = (§1) Baboon plasma free fraction.; type: ADME, cell-free; conditions: cercopithecidae, read-out: Free fraction
In short: (§2)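 Free fraction by ultrafiltration: 11C-labelled compound added to 0.18 mL baboon plasma plus 0.02 mL 100 mM sodium phosphate pH 7.4 with 1 μg physostigmine (esterase block). Incubated 15 min at room temperature, vortexed every 5 min, centrifugal filter spun 5 min. Value = 11C concentration in ultrafiltrate / concentration in incubation mixture.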

[2] = Percentage of tracer or metabolite (CO2) in baboon plasma at 10 min after injection of the compound; type: ADME, cell-free; conditions: cercopithecidae
In short: (§3)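 Arterial baboon plasma taken 1, 5, 10 and 30 min after injection of 11C tracer. 0.2 mL plasma in 1 mL acetonitrile, sonicated, centrifuged. Supernatant run on silica HPLC with acetonitrile/0.004 M (NH4)2HPO4 70/30 plus unlabelled carrier. Unchanged tracer, EME and void-volume acidic 11C measured as fractions of total. [11C]CO2 measured separately by volatilization assay. Mean of two experiments.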

[3] = Percentage of tracer or metabolite (CO2) in baboon plasma at 30 min after injection of the compound; type: ADME, cell-free; conditions: cercopithecidae, 0.5 h; in short: as §3
[4] = Percentage of tracer or metabolite (CO2) in baboon plasma at 5 min after injection of the compound; type: ADME, cell-free; conditions: cercopithecidae; in short: as §3
[5] = Percentage of tracer or metabolite(EME) in baboon plasma at 10 min after injection of the compound; type: ADME, cell-free; conditions: cercopithecidae; in short: as §3
[6] = Percentage of tracer or metabolite(EME) in baboon plasma at 1 min after injection of the compound; type: ADME, cell-free; conditions: cercopithecidae; in short: as §3
[7] = Percentage of tracer or metabolite(EME) in baboon plasma at 30 min after injection of the compound; type: ADME, cell-free; conditions: cercopithecidae, 0.5 h; in short: as §3
[8] = Percentage of tracer or metabolite(EME) in baboon plasma at 5 min after injection of the compound; type: ADME, cell-free; conditions: cercopithecidae; in short: as §3
[9] = Percentage of tracer or metabolite (acid metabolites) in baboon plasma at 10 min after injection of the compound; type: ADME, cell-free; conditions: cercopithecidae; in short: as §3
[10] = Percentage of tracer or metabolite (acid metabolites) in baboon plasma at 1 min after injection of the compound; type: ADME, cell-free; conditions: cercopithecidae; in short: as §3
[11] = Percentage of tracer or metabolite (acid metabolites) in baboon plasma at 30 min after injection of the compound; type: ADME, cell-free; conditions: cercopithecidae, 0.5 h; in short: as §3
[12] = Percentage of tracer or metabolite (acid metabolites) in baboon plasma at 5 min after injection of the compound; type: ADME, cell-free; conditions: cercopithecidae; in short: as §3
[13] = Percentage of tracer or metabolite (unchanged) in baboon plasma at 10 min after injection of the compound; type: ADME, cell-free; conditions: cercopithecidae; in short: as §3
[14] = Percentage of tracer or metabolite (unchanged) in baboon plasma at 1 min after injection of the compound; type: ADME, cell-free; conditions: cercopithecidae; in short: as §3
[15] = Percentage of tracer or metabolite (unchanged) in baboon plasma at 30 min after injection of the compound; type: ADME, cell-free; conditions: cercopithecidae, 0.5 h; in short: as §3
[16] = Percentage of tracer or metabolite (unchanged) in baboon plasma at 5 min after injection of the compound; type: ADME, cell-free; conditions: cercopithecidae; in short: as §3
[17] = Clearance from plasma(with matabolite-corrected plasma radioactivity-time integral) at 30 min after administration.; type: ADME, cell-free; conditions: cercopithecidae, 0.5 h
In short: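 Anaesthetised baboons given 4.7–8.4 mCi 11C tracer. Automated arterial sampling for the first 2 min, then manual sampling. Plasma total radioactivity corrected for metabolites using two-component exponential fits to the metabolite fractions. Time-radioactivity integral to 30 min by cubic spline integration.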

Monkey [18] = experiment: Peak striatal uptake in baboon expressed as percentage of injected dose per mL of tissue.; type: functional, Cercopithecidae, Striatum
In short: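 Adult female baboons (n = 7, 14.2–18.5 kg), ketamine 10 mg/kg i.m. induction, then oxygen/nitrous oxide/isoflurane anaesthesia. 4.7–8.4 mCi of N-11C-methyl tracer injected intravenously per PET scan. Regional time-activity curves; peak striatal radioactivity expressed as percent of injected dose per mL of tissue.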

[19] = Percentage of tracer or metabolite (CO2) in baboon plasma at 1 min after injection of the compound; type: ADME; conditions: cercopithecidae; in short: as §3
[20] = Percentage unmetabolized in baboon plasma at 30 min after administration.; type: functional, Cercopithecidae; in short: as §3
[21] = target: Sodium-dependent dopamine transporter (Rattus norvegicus, UniProt P23977); experiment: Concentration inhibiting [3H]cocaine binding site to rat striatal membranes.
Sodium-dependent dopamine transporter, sequence (P23977 whole entry): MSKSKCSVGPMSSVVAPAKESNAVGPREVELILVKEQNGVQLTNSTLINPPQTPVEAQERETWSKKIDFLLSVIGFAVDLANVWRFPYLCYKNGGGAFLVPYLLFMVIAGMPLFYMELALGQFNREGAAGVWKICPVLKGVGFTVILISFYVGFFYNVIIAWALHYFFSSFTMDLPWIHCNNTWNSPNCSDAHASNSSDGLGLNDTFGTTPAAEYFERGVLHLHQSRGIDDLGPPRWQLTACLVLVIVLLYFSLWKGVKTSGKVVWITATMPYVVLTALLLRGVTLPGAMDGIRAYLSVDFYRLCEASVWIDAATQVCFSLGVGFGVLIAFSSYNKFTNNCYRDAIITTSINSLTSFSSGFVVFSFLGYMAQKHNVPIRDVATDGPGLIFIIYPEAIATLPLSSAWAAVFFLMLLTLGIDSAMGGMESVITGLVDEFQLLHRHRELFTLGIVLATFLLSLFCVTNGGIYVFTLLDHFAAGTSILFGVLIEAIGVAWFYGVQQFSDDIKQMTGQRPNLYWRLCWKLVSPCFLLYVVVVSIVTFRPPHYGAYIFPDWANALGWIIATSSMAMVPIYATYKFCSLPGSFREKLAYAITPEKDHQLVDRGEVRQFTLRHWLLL
In short: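 Rat striatal membranes prepared in ice-cold 320 mM sucrose with 10 mM NaH2PO4, pH 7.45 (1000g 3 min, then 30000g 30 min pellet). About 0.25 mg protein incubated at room temperature for 20 min with 2 nM [3H]cocaine, inhibitors 6 nM to 20 μM. Filtration through polyethylenimine-soaked glass-fibre filters, ice-cold wash, liquid scintillation counting.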

Monkey [22] = experiment: as §1; type: functional, organism-based; conditions: Cercopithecidae; in short: as §2

COC(=O)[C@H]1[C@@H](OC(=O)c2ccccc2)C[C@@H]2CC[C@H]1N2C [COCAINE]
fraction unbound [1]: 0.1 | Tracer [2]: 37% | Tracer [3]: 44% | Tracer [4]: 30% | Tracer [5]: 11% | Tracer [6]: 12% | Tracer [7]: 12% | Tracer [8]: 13% | Tracer [9]: 38% | Tracer [10]: 0.4% | Tracer [11]: 60% | Tracer [12]: 22% | Tracer [13]: 31% | Tracer [14]: 70% | Tracer [15]: 17% | Tracer [16]: 44% | Plasma integral [17]: 2.1 uCi min ml-1 | Peak striatal uptake (Monkey [18]): 0.06 | Tracer [19]: 6% | Unmetabolized [20]: 17%

COC(=O)C1C2CCC(C[C@@H]1OC(=O)c1cccc(I)c1)N2C (stereo partly specified)
fraction unbound [1]: 0.016 | Tracer [2]: 33% | Tracer [3]: 43% | Tracer [4]: 17% | Tracer [5]: 1% | Tracer [6]: 0.7% | Tracer [7]: 4% | Tracer [8]: 3% | Tracer [9]: 35% | Tracer [10]: 0.4% | Tracer [11]: 51% | Tracer [12]: 18% | Tracer [13]: 60% | Tracer [14]: 95% | Tracer [15]: 36% | Tracer [16]: 77% | Plasma integral [17]: 2.8 uCi min ml-1 | Peak striatal uptake (Monkey [18]): 0.03 | Tracer [19]: 3% | Unmetabolized [20]: 36%

COC(=O)C1C2CCC(C[C@@H]1OC(=O)c1ccccc1I)N2C (stereo partly specified)
Tracer [2]: 21% | Tracer [3]: 29% | Tracer [4]: 15% | Tracer [5]: 0.2% | Tracer [6]: 0.3% | Tracer [7]: 0.2% | Tracer [8]: 0.2% | Tracer [9]: 52% | Tracer [10]: 0.02% | Tracer [11]: 69% | Tracer [12]: 15% | Tracer [13]: 48% | Tracer [14]: 97% | Tracer [15]: 33% | Tracer [16]: 79% | Plasma integral [17]: 6.1 uCi min ml-1 | IC50 [21]: 350 nM | Peak striatal uptake (Monkey [18]): 0.01 | Fu (Monkey [22]): 0.003% | Tracer [19]: -7% | Unmetabolized [20]: 33%

COC(=O)C1C2CCC(C[C@@H]1OC(=O)c1ccc(I)cc1)N2C (stereo partly specified)
fraction unbound [1]: 0.06 | Tracer [2]: 21% | Tracer [3]: 32% | Tracer [4]: 7% | Tracer [5]: 2% | Tracer [6]: 1.5% | Tracer [7]: 2.6% | Tracer [8]: 2.5% | Tracer [9]: 45% | Tracer [10]: 0.5% | Tracer [11]: 71% | Tracer [12]: 17% | Tracer [13]: 48% | Tracer [14]: 90% | Tracer [15]: 22% | Tracer [16]: 60% | Plasma integral [17]: 1.8 uCi min ml-1 | Peak striatal uptake (Monkey [18]): 0.04 | Tracer [19]: 1% | Unmetabolized [20]: 22%
